Measured values: ChEMBL document CHEMBL1124658, “Conformationally restricted analogues of the muscarinic agent N-methyl-N-(1-methyl-4-pyrrolidino-2-butynyl)acetamide” (J Med Chem, 1989)

Assays:
[1] = target: Muscarinic acetylcholine receptor; test: Compound was tested for the concentration that inhibited the specific binding of (-)-[3H]-NMS to muscarinic receptor in the rat cerebral cortex.; type: tissue-based
Method in brief: (§1)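 Rat (male Sprague–Dawley, 200–300 g) cerebral cortex homogenate, 10 mg wet tissue/mL in 50 mM Na–K phosphate pH 7.4. Incubated 30 min at 30 °C with 0.3 nM (–)-[3H]NMS plus unlabelled ligand; filtration assay. Nonspecific binding with 10 μM atropine. IC50 from one-site competition fit, corrected by Cheng–Prusoff to Ki; three experiments in triplicate.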

Mus musculus [2] = species: Mus musculus; test: Antimuscarinic activity in intact mice was determined as the dose required to double the dose of oxotremorine inducing a predetermined tremor intensity; type: functional
Method in brief: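 Male Swiss–Webster mice (24–32 g) were given the compound ip at 200 μmol/kg in groups of six or more, with six untreated controls. Twenty minutes later the oxotremorine ED50 (iv) was found by the up-and-down method, with intermittent spontaneous grade 2 tremor as end point. Active compounds were tested at two more doses, and the doubling dose came from linear regression of oxotremorine ED50 against antagonist dose.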

Cavia porcellus [3] = species: Cavia porcellus; test: Maximum contractile response relative to that elicited by carbachol in guinea pig ileum; type: functional
Method in brief: (§2)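 Guinea pig ileum in Tyrode (pH 7.4, 0.3 mM hexamethonium), 37 °C, isotonic contractions at 1 g tension; cumulative agonist concentration–response curves, concentration raised stepwise by a factor of 2.15; maximal contraction expressed relative to the carbachol maximum. Three determinations, each in triplicate.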

Cavia porcellus [4] = species: Cavia porcellus; test: Equilibrium dissociation constant of the compound-receptor complex was determined by its ability to antagonize carbachol-induced contractions in the ileum (spasmolytic activity); type: functional
Method in brief: (§3)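 Isolated guinea pig ileum in Tyrode solution (pH 7.4, 0.3 mM hexamethonium), 37 °C, isotonic recording at 1 g tension. Cumulative carbachol concentration–response curves (stepwise ×2.15) with at least three antagonist concentrations; dissociation constant from shifts, Schild slope checked where range allowed. Three determinations in triplicate.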

[5] = target: Muscarinic acetylcholine receptor; test: Compound was tested for the concentration that inhibited the specific binding of (-)-[3H]-NMS to muscarinic acetylcholine receptor in the rat cerebral cortex.; type: tissue-based; method in brief: as §1
Mus musculus [6] = species: Mus musculus; test: Antimuscarinic activity in intact mice was determined as the dose required to double the dose of oxotremorine inducing a predetermined tremor intensity.; type: functional
Method in brief: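 Male Swiss–Webster mice (24–32 g), groups of six or more; antagonist given ip 200 μmol/kg, untreated controls. After 20 min, oxotremorine ED50 (iv) estimated by up-and-down method, end point intermittent spontaneous grade 2 tremor. Active compounds tested at two further doses; oxotremorine ED50 plotted against antagonist dose, dose doubling it found by linear regression.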

Cavia porcellus [7] = species: Cavia porcellus; test: In vitro effective concentration required to elicit half-maximal contractile response in guinea pig ileum.
Cavia porcellus [8] = species: Cavia porcellus; test: Dissociation constant of the compound-receptor complex.; type: functional
Method in brief: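 Guinea pig ileum in Tyrode solution (pH 7.4) with 0.3 mM hexamethonium at 37 °C, contractions recorded isotonically at 1 g tension. Cumulative carbachol concentration–response curves were built in steps of a factor of 2.15, in the presence of at least three antagonist concentrations. Antagonism was analysed by Schild plots.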

Cavia porcellus [9] = species: Cavia porcellus; test: Maximum contractile response relative to that elicited by carbachol.; type: functional; method in brief: as §2
[10] = target: Muscarinic acetylcholine receptor; test: Compound was tested for the concentration that inhibited the specific binding of (-)-[3H]-NMS to muscarinic receptor in the rat cerebral cortex; type: tissue-based; method in brief: as §1
Cavia porcellus [11] = species: Cavia porcellus; test: Equilibrium dissociation constant of the compound-receptor complex was determined by its ability to antagonize carbachol-induced contractions in the ileum (spasmolytic activity).; type: functional; method in brief: as §3
Cavia porcellus [12] = species: Cavia porcellus; test: In vitro effective concentration required to elicit half-maximal contractile response in guinea pig ileum.; remark: listed apart in the source

SMILES | Emax (Cavia porcellus [3]) | Kd (Cavia porcellus [4]) [µM] | Ki [5] [µM] | Tremorolytic dose (Mus musculus [6]) [µM/kg] | further results
CC(=O)N1CCCC1C#CCN1CCCC1 (stereo not drawn) | 0 | 1.4 | – | – | Ki [1]: 0.67 µM; Tremorolytic dose (Mus musculus [2]): 6.3 µM/kg
CN(C)CC#CC1CCC(=O)N1C (stereo not drawn) | 0 | 496 | 204 | >200 | –
CC(=O)N1CCCC1C#CC[N+](C)(C)C.[I-] (stereo not drawn) | 0.8 | – | 6.1 | – | EC50 (Cavia porcellus [7]): 7.5 µM
CN1C(=O)CCC1C#CCN1CCCC1 (stereo not drawn) | – | – | – | 78.3 | Kd (Cavia porcellus [8]): 45.3 µM; Ki [1]: 18.3 µM; Emax (Cavia porcellus [9]): 0
CN1C(=O)CCC1C#CC[N+](C)(C)C.[I-] (stereo not drawn) | <0.6 | – | 145 | – | EC50 (Cavia porcellus [7]): > 500 µM
CC(=O)N(C)C(C)C#CCN1CCCC1 (stereo not drawn) | 0.83 | – | – | 0.6 | –
CC(=O)N1CCCC1C#CCN(C)C (stereo not drawn) | 0 | – | – | 119 | Ki [10]: 25.4 µM; Kd (Cavia porcellus [11]): 125 µM
CC(=O)N(C(C)=O)C(C)C#CCN1CCCC1 (stereo not drawn) | 0 | 0.28 | – | 3.2 | –
CC(=O)N1C(=O)CCC1C#CCN1CCCC1 (stereo not drawn) | 0 | 1.43 | 0.78 | 3.5 | –
CC(=O)N1C(=O)CCC1C#CC[N+](C)(C)C.[I-] (stereo not drawn) | 0.78 | – | 6.4 | – | EC50 (Cavia porcellus [7]): 13.4 µM
CC(=O)N1C(=O)CCC1C#CCN(C)C (stereo not drawn) | 0 | 95.6 | 53.2 | 160 | –
CN1[C@@H]2CC[C@H]1C[C@@H](OC(=O)C(CO)c1ccccc1)C2 (stereo partly drawn) [ATROPINE] | – | – | – | – | Kd (Cavia porcellus [8]): 0.0009 µM; Tremorolytic dose (Mus musculus [2]): 0.57 µM/kg
C[N+](C)(C)CCOC(N)=O.[Cl-] [CARBACHOL] | – | – | – | – | Kd (Cavia porcellus [8]): 15.3 µM; EC50 (Cavia porcellus [12]): 0.1 µM; Emax (Cavia porcellus [9]): 1
